Article PMC3549054 (Biochemistry, 2012)
pKd: −log10 of the molar value. “Also recorded” adds a separate entry of the source. Where two headings read alike, the source gives them in different places.

Columns and labels:
[1] = system: CBS; conditions: ref [44]; cited from earlier work
[2] = target: Fe(II)-GAPDH (ferrous rGAPDH-heme) (Oryctolagus cuniculus, UniProt P46406); experiment: Stopped-flow kinetics of CO binding to Fe; parameters: species or system rabbit
[3] = target: rabbit GAPDH (Oryctolagus cuniculus, UniProt P46406); experiment: UV-visible binding of protoporphyrin IX analogs to rabbit GAPDH
[4] = target: T1, rGAPDH (Oryctolagus cuniculus, UniProt P46406); experiment: Ethoxylation of His residues with DEPC, then heme binding by UV-vis; type: biochemical, rabbit; conditions: 15 mM DEPC, 2 h on ice
Summary of the method: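 Recombinant rabbit GAPDH (N-His6, E. coli BL21(DE3), Ni-NTA purified), 100 µM apo or preformed with 20 µM heme, treated with 15 mM DEPC on ice in 40 mM EPPS pH 7.6, 150 mM NaCl, 10% glycerol. Excess DEPC removed by three buffer exchanges on 10 kDa spin columns. Protein diluted to ~40 µM; UV-vis spectra taken before and after adding 8 µM fresh hemin.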

[5] = target: Ferric rGAPDH-heme (Oryctolagus cuniculus, UniProt P46406); type: binding, rabbit
[6] = target: T1, rGAPDH; experiment: Binding of pre-reduced heme to rGAPDH; parameters: species or system rabbit; conditions: after 10 min
[7] = target: T1, rGAPDH; experiment: Kinetics of heme transfer from GAPDH to apo-myoglobin, koff; type: binding, rabbit; conditions: for Kd: Wild type rGAPDH
[8] = system: PhuS; conditions: ref [57]; cited from earlier work
[9] = target: HtsA; conditions: ref [83], cited from earlier work
[10] = target: HasAp; conditions: ref [34], cited from earlier work
[11] = system: Sperm whale Mb; conditions: ref [56]; cited from earlier work
[12] = target: Rv0203; conditions: ref [85], cited from earlier work
[13] = target: pa-HO; conditions: ref [57], cited from earlier work
[14] = target: HTP (PhuT); conditions: ref [21], cited from earlier work
[15] = target: CcmE; conditions: ref [82], cited from earlier work
[16] = target: Nuclear hormone receptor, Rev-erb β; conditions: read-out: Kd (direct), ref [14], cited from earlier work
[17] = target: Shp; conditions: ref [84], cited from earlier work
[18] = target: T1, rGAPDH; experiment: GAPDH dehydrogenase activity assay; type: biochemical, rabbit; conditions: data not shown
Summary of the method: (§1)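 NADH formation was followed at 340 nm (ε340 = 6.22 mM−1cm−1) in 40 mM triethanolamine, 50 mM Na2HPO4, 0.2 mM EDTA, pH 8.9, with 2 mM NAD and 2 mM D-glyceraldehyde 3-phosphate. Reactions were started with ~1 µg enzyme. The rabbit enzyme was N-His6, Ni-NTA purified; the human enzyme was a GST fusion cleaved with thrombin. Both were expressed in E. coli.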

[19] = target: Apo-DHR51-LBD; conditions: read-out: Kd (direct); ref [81]; cited from earlier work
[20] = target: HRI (heme regulated inhibitor), eIF2α; conditions: ref [60], cited from earlier work
[21] = target: T1, rGAPDH; experiment: Spectrophotometric titration of GAPDH with hemin; type: binding, rabbit
[22] = system: BSA; conditions: cited from earlier work
[23] = system: nitrobindin; conditions: ref [68]; cited from earlier work
[24] = target: T1, rGAPDH; experiment: Stopped-flow kinetics of heme binding to GAPDH, kon; parameters: species or system rabbit; conditions: ferric heme, 10 °C
Summary of the method: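 N-terminally His6-tagged rabbit GAPDH, expressed in E. coli BL21(DE3) and Ni-NTA purified. Freshly prepared hemin (5 µM) was mixed by stopped-flow at 10 °C with rGAPDH at 10–80 µM in 100 mM EPPS pH 7.6, 150 mM NaCl and 10% glycerol. Traces were collected on a diode array detector, and kobs was obtained from single-exponential fits.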

[25] = target: hGAPDH (Homo sapiens, UniProt P04406); experiment: GAPDH dehydrogenase activity assay; type: biochemical; conditions: data not shown
Summary of the method: as §1

[26] = Redox potentiometry of rGAPDH-heme; type: physicochemical; conditions: titration of ferric complex with dithionite
[27] = CO-saturated buffer (1 mM final concentration), 10 °C
[28] = fit of Equation 2 to fast phase
[29] = pH 7.4 (Tris, 100 mM, 10% glycerol), room temperature

Sequence of Ferric rGAPDH-heme (P46406 2-333): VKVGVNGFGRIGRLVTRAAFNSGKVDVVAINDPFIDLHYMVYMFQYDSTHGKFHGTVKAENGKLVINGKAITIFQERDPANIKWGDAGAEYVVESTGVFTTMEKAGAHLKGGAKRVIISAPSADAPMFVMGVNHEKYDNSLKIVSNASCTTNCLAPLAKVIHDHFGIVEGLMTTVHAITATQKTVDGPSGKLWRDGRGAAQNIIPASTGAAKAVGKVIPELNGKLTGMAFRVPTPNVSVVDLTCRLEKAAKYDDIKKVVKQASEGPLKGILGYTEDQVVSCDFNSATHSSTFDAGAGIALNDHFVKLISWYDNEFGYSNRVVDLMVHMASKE
Sequence of rabbit GAPDH (P46406 2-333 limits assumed): as the sequence (P46406 2-333) above
T1 sequence (P46406 2-333 limits assumed): as the sequence (P46406 2-333) above
Sequence of Fe(II)-GAPDH (ferrous rGAPDH-heme) (P46406 2-333): as above
Sequence of hGAPDH (P04406 2-335 limits assumed): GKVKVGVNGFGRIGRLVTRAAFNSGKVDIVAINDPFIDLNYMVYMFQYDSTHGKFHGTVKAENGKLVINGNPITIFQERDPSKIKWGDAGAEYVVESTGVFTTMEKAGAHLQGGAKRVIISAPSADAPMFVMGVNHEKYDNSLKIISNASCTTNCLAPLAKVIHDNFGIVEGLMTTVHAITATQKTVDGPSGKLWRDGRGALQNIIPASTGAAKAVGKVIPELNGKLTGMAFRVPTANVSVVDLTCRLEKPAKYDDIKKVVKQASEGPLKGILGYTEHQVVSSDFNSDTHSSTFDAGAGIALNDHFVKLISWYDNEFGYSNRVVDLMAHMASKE

[C-]#[O+] [CO, carbon monoxide]
rebinding rate ratio for displacement of Cys^52 by CO [1]: 106 µM | kobs, 6-coord, 420 nm [2]: 1.2 s⁻¹ | kobs1 (fast phase) of CO binding [2, 27]: 1.5 s⁻¹ | kobs2 (slow phase) of CO binding [2, 27]: 0.068 s⁻¹ | rate of distal ligand displacement by CO ([2]; [CO]>0.2 mM): 1.75 s⁻¹ | axial ligand dissociation rate constant k−Y [2, 28]: ~ 2 s^−1 | ligand rebinding rate ratio kY/k'CO [2, 28]: ~ 0.1 mM | kobs 5-coord, 410 nm ([2]; saturating [CO], [rGAPDHtetramer]/[heme] < 1:1): 4.3 s⁻¹

C=Cc1c(C)c2cc3[nH]c(cc4nc(cc5nc(cc1[nH]2)C(C)=C5CCC(=O)[O-])C(CCC(=O)[O-])=C4C)c(C)c3C=C.[Co+2] [Co(III)-protoporph IX, Co(III)-protoporphyrin IX]
Binding to GAPDH (Comments) [3, 29]: LS, red-shift | Binding to GAPDH (Comments) ([3]; pH 7.4 (Tris, 100 mM, 10% glycerol), room temperature, listed as Co(III)-protoporphyrin IX): bound

CCOC(=O)OC(=O)OCC [DEPC, diethylpyrocarbonate]
effect of DEPC on preformed rGAPDH-heme spectral properties [4]: did not alter; also recorded: had no effect; also recorded: does not alter | effect of DEPC treatment of heme-free rGAPDH on heme binding [4]: abolished the protein’s ability to bind heme; also recorded: hampered heme binding completely; also recorded: unable to bind heme

C=CC1=C(C)c2cc3[nH]c(cc4nc(cc5[nH]c(cc1n2)c(C)c5CCC(=O)O)C(CCC(=O)O)=C4C)c(C)c3C=C [Protoporph IX, Protoporphyrin IX]
Binding to GAPDH (Comments) [3, 29]: No binding

[N-]=[N+]=[N-] [azide]
binding to ferric rGAPDH-heme / displacement of distal ligand (as summarised) [5]: unable to bind; also recorded: not displaced

C=CC1=C(C)c2cc3[n-]c(cc4[n-]c(cc5nc(cc1n2)C(C)=C5C=C)c(C)c4CCC(=O)O)c(CCC(=O)O)c3C.[Fe+2] [ferrous heme]
fraction of total available reduced heme forming a complex with rGAPDH [6]: 18% | koff of ferrous (reduced) heme ([7]; ferrous heme, 25 °C, anaerobic, single exponential): 0.0042 s⁻¹

C=CC1=C(C)c2cc3[n-]c(cc4[n-]c(cc5nc(cc1n2)C(C)=C5C=C)c(C)c4CCC(=O)O)c(CCC(=O)O)c3C.[Cl-].[Fe+3] [hemin, Fe(III)-protoporphyrin IX]
koff [8]: 0.036 s⁻¹ | kon [8]: 180000 M⁻¹ s⁻¹ | pKd ([9]; read-out: Kd (koff/kon)): 5.10 | kon [9]: 8e+07 M⁻¹ s⁻¹ | Binding to GAPDH (Comments) [3, 29]: LS, red-shift | pKd ([10]; read-out: Kd (koff/kon)): 4.46 | kon [10]: 1.6e+07 M⁻¹ s⁻¹ | koff [11]: 8.4e-07 s⁻¹ | kon [11]: 7.6e+07 M⁻¹ s⁻¹ | pKd ([12]; read-out: Kd (koff/kon)): 9.21 | koff [12]: 0.082 s⁻¹ | kon [12]: 1.3e+08 M⁻¹ s⁻¹ | pKd ([13]; read-out: Kd (koff/kon)): 6.22 | koff [13]: 0.066 s⁻¹ | kon [13]: 110000 M⁻¹ s⁻¹ | pKd ([14]; read-out: Kd (direct)): 2.92 | koff [14]: 0.00038 s⁻¹ | Kd ([15]; read-out: Kd (direct) (M), high affinity): 2e-07 M | Kd ([15]; read-out: Kd (direct) (M), low affinity): 1e-05 M | pKd ([16]; Rev-erb β (oxidized)): 6.93 | pKd ([16]; Rev-erb β (reduced)): 7.64 | pKd ([17]; read-out: Kd (koff/kon)): 4.66 | kon [17]: 1.6e+06 M⁻¹ s⁻¹ | effect of heme binding on dehydrogenase activity [18]: does not affect | koff1 (fast phase) ([7]; ferric heme, 10 °C, bi-exponential fit): 0.007 s⁻¹ | Kd ([7]; read-out: Kd (koff/kon) (M), from fast koff): 3.9e-07 M | Kd ([7]; read-out: Kd (koff/kon) (M), from slow koff): 1.9e-08 M | pKd ([7]; read-out: approximate affinities from koff/kon, ferric heme, 10 °C): 6.41 to 7.72 | pKd [19]: 6.37 | pKd ([20]; read-out: Kd (koff/kon)): 9.85 | koff [20]: 0.0015 s⁻¹ | kon [20]: 1.1e+07 M⁻¹ s⁻¹ | pKd ([21]; read-out: Kd (direct), Wild type rGAPDH): 7.62 | pKd ([21]; read-out: dissociation constant (Kd), direct titration, 10 µM rGAPDH, hemin 0–35 µM, 100 mM Tris pH 7.4, 10% glycerol): 7.62 | heme dissociation rate ([22]; BSA-heme, ref [65]): 10^−2 s^−1 | pKd ([22]; read-out: Kd (koff/kon), ref [56]): 9.66 | koff ([22]; ref [56]): 0.011 s⁻¹ | kon ([22]; ref [56]): 5e+07 M⁻¹ s⁻¹ | heme loss rate [23]: 3.6e-05 s⁻¹ | kon [24]: 17800 M⁻¹ s⁻¹ | effect of heme binding on dehydrogenase activity [25]: does not affect

c1c[nH]cn1 [imidazole]
binding to ferric rGAPDH-heme (spectral shift) [5]: did not bind | binding to ferric rGAPDH-heme / displacement of distal ligand (as summarised) [5]: unable to bind

N#C[S-].[Na+] [thiocyanate]
binding to ferric rGAPDH-heme (spectral shift) [5]: did not bind

Fe(III)-2,4-diacetyldeuteroporph IX
Binding to GAPDH (Comments) ([3]; pH 7.4): LS, partial binding, red-shift

Fe(III)-deuteroporph IX
Binding to GAPDH (Comments) ([3]; pH 7.4): LS, red-shift

Fe(III)-mesoporph IX
Binding to GAPDH (Comments) ([3]; pH 7.4): LS, red-shift

GAPDH-heme: pre-formed complex of rabbit GAPDH with heme
midpoint potential, reductive titration [26]: −153 ± 4 mV

Zn(II)-protoporph IX
Binding to GAPDH (Comments) ([3]; pH 7.4): LS, partial binding, red-shift
